The subject of one data set is Jurkat. Briefly: Cytotoxicity against human Jurkat cells after 96 hrs by SYBR green assay in presence of pantothenic acid. Type of data set: cell-based. In outline:
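Human leukemic T-cell line grown 96 h in medium with 1 μM pantothenic acid. IC50 from concentration-response profiles. Means ± SEM of three independent experiments performed in triplicate.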

Another data set deals with pantetheinase. Briefly: Drug metabolism of the compound assessed as compound hydrolysis at 200 uM after 10 mins by fluorescence assay in presence of recombinant human pantetheinase. The format is physicochemical. Particulars: read-out: Drug metabolism.
The test system of data set [1] is Plasmodium falciparum. Briefly: Antiplasmodial activity against intraerythrocytic Plasmodium falciparum 3D7 infected in human erythrocytes in heat treated RPMI-1640 culture medium assessed as parasite growth inhibition after 96 hrs by microscopic analysis. The format is functional, organism-based. The conditions noted are these: 3D7, 96 h. The method in brief:
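3D7 ring-stage-initiated cultures in erythrocytes, grown 96 h in aged Albumax-complete RPMI. The medium was heat-treated for a prolonged time to reduce pantetheinase activity and held 1 μM pantothenic acid. IC50 from concentration-response. Mean ± SEM (or range/2) of at least two independent experiments, each in triplicate.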

Data set [2] deals with Plasmodium falciparum. Briefly: Antiplasmodial activity against intraerythrocytic Plasmodium falciparum 3D7 infected in human erythrocytes in fresh RPMI-1640 culture medium assessed as parasite growth inhibition after 96 hrs by microscopic analysis. The format is functional, organism-based. The conditions noted are these: 3D7, 96 h. In outline:
(§1)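 3D7 parasites in erythrocytes, started mostly at ring stage, grown 96 h in freshly prepared Albumax-complete RPMI (pantetheinase active) with 1 μM pantothenic acid. IC50 from concentration-response. Mean ± SEM (or range/2) of at least two independent experiments, each in triplicate.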

The nature of data set [3]: Selectivity index, ratio of IC50 for human Jurkat cells to IC50 for intraerythrocytic Plasmodium falciparum 3D7 infected in human erythrocytes in fresh RPMI-1640 culture medium. The format is toxicity, cell-based. Particulars: read-out: Ratio IC50.
For data set [4], the system named is Plasmodium falciparum. Briefly: Antiplasmodial activity against intraerythrocytic Plasmodium falciparum 3D7 infected in human erythrocytes in fresh RPMI-1640 culture medium assessed as parasite growth inhibition after 96 hrs by microscopic analysis in presence of pantetheinase. The conditions noted are these: 3D7, 96 h. Type of data set: functional, organism-based. The method in brief: as §1

We go through 5 molecules from ChEMBL document CHEMBL2407032, “Structural modification of pantothenamides counteracts degradation by pantetheinase and improves antiplasmodial activity” (ACS Med Chem Lett, 2013).

Broadly, the IC50 is the concentration that gives 50% inhibition.

With `CCCCCNC(=O)CCCNC(=O)[C@H](O)C(C)(C)CO`, the half-inhibitory concentration (IC50) in the data set on Jurkat came out at 192 µM; in the data set with Plasmodium falciparum [1], 2.2 µM; in the data set on Plasmodium falciparum [2] it was 3.9 µM; with Plasmodium falciparum [4] it was 195 µM. In addition, the metabolised at 10 min, 200 µM in the data set with pantetheinase is 5%. The selectivity ratio in data set [3] came to 49.

Turning to `CCSCCNC(=O)CCCNC(=O)[C@H](O)C(C)(C)CO`, the half-inhibitory concentration (IC50) is above 200 µM in the data set with Jurkat, 1.9 µM with Plasmodium falciparum [1], 2 µM in the data set on Plasmodium falciparum [2] and 169 µM with Plasmodium falciparum [4]. In the data set on pantetheinase, the metabolised at 10 min, 200 µM came to 5%. The selectivity ratio in data set [3] was above 100.

As to `CCCCCCNC(=O)CNC(=O)[C@H](O)C(C)(C)CO`, the IC50 in the data set with Jurkat was 126 µM; in the data set on Plasmodium falciparum [1] it was 7.9 µM; in the data set on Plasmodium falciparum [2] it was 4.7 µM; with Plasmodium falciparum [4], 104 µM. In the data set on pantetheinase, the metabolised at 10 min, 200 µM amounted to 5%. The selectivity ratio in data set [3] was found to be 27.

On to `CC(C)(CO)[C@@H](O)C(=O)NCCCC(=O)NCc1ccc2c(c1)OCO2`, for which the values for the IC50 in the data set on Jurkat, with Plasmodium falciparum [2] and with Plasmodium falciparum [4] were 23 µM, 2.4 µM and 88 µM, respectively. Further, the metabolised at 10 min, 200 µM in the data set with pantetheinase came to 5%. Besides, the selectivity ratio in data set [3] is 9.

Consider `CC(C)(CO)[C@@H](O)C(=O)NCCCC(=O)NCC1CCCCC1`, for which the half-inhibitory concentration (IC50) was 113 µM in the data set with Jurkat, 3.3 µM with Plasmodium falciparum [1], 2.1 µM in the data set with Plasmodium falciparum [2] and above 200 µM in the data set with Plasmodium falciparum [4]. In the data set on pantetheinase, the metabolised at 10 min, 200 µM was 5%. The selectivity ratio in data set [3] worked out at 54.
